The IC50 is the concentration at which inhibition is half-maximal.

Seven compounds from ChEMBL document CHEMBL3632540, “Ynamide Click chemistry in development of triazole VEGFR2 TK modulators” (Eur J Med Chem, 2015) can be followed below.

Test [1] can be described thus: Cytotoxicity against human Mahlavu cells incubated for 72 hrs by SRB assay. In kind it is functional, cell-based. In short, it runs like this:
(§1)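 HCC lines kept in DMEM with 10% FBS, L-glutamine, nonessential amino acids and penicillin/streptomycin at 37 °C, 5% CO2, STR-authenticated. Seeded at 2000 cells/well (Huh7) or 1000 cells/well (Mahlavu); serial dilutions added 24 h later, DMSO control. After 72 h, TCA-fixed, SRB-stained, dye solubilized in 10 mM Tris base, A515 read. Triplicates, normalized to DMSO.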

Test [2] deals with Vascular endothelial growth factor receptor 2 (Homo sapiens, UniProt P35968). Nature of the test: Inhibition of GST-tagged human recombinant VEGFR2 kinase expressed in Sf9 insect cells by radiometric protein kinase assay. In short, it runs like this: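 Human VEGFR2 kinase made as GST fusion in Sf9 cells, purified on GSH-agarose, purity checked by SDS-PAGE/silver stain, identity confirmed by mass spectrometry.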

Test [3] is described as follows: Cytotoxicity against human HuH7 cells incubated for 72 hrs by SRB assay. In kind it is functional, cell-based, Huh-7. Put shortly: as §1
For orientation: In SRB staining, fixed cells bind dye roughly in proportion to their protein.

[4] abbreviates: Homo sapiens, Huh-7, 72 h, read-out: IC50.

Chain of Vascular endothelial growth factor receptor 2 (P35968 whole entry, the tested form may be a part): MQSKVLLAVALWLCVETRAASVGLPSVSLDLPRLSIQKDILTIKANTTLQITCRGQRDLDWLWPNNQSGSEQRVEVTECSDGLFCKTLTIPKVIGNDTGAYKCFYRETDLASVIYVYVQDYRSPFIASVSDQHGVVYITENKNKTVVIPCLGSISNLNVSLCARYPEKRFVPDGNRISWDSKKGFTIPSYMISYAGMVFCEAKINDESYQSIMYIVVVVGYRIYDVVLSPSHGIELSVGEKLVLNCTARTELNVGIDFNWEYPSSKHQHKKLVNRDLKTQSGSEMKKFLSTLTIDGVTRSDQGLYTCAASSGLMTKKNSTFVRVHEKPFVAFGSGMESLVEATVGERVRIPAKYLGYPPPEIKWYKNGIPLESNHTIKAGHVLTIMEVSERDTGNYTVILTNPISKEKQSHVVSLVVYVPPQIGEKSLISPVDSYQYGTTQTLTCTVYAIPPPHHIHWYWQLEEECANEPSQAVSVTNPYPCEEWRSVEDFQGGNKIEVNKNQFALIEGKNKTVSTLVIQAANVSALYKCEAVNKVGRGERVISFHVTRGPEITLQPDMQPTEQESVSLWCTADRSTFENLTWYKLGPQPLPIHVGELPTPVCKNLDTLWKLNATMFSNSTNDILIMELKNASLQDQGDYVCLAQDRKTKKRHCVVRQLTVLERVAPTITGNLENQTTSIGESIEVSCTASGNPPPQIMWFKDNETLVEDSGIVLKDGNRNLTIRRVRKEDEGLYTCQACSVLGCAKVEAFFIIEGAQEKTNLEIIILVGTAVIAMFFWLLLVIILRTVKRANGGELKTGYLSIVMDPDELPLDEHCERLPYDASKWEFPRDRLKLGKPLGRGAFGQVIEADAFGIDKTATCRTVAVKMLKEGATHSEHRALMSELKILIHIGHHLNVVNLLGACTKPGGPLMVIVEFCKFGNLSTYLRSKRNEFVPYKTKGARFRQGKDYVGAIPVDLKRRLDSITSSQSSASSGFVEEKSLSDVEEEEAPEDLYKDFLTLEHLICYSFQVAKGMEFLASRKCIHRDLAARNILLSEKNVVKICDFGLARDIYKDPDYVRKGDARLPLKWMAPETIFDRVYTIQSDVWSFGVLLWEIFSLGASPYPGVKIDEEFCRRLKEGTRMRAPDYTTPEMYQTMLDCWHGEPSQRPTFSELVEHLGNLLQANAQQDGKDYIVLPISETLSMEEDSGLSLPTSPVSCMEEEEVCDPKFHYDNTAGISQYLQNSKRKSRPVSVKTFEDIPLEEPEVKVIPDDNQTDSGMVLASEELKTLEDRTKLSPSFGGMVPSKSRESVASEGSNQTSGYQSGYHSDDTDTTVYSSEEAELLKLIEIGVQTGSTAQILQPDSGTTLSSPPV

In the case of `CCS(=O)(=O)c1ccc(OC)c(Nc2cn(-c3ccc(NC(N)=O)c(-c4cccc5ccccc45)c3)nn2)c1`, the IC50 in test [1] was 27.9 µM; in test [2] (read-out: IC50), more than 100 µM; in test [3] (huh-7), “Not Active”.

As for `CCS(=O)(=O)c1ccc(OC)c(Nc2cn(-c3ccc(O)c(-c4cccnc4)c3)nn2)c1`, the IC50 entry in test [2] (sf9) is “Not Active”.

For the compound `CCS(=O)(=O)c1ccc(OC)c(Nc2cn(-c3cc(-c4ccccc4)nc(-c4ccccc4)n3)nn2)c1`, the half-maximal inhibitory concentration (IC50) result in test [2] (sf9) is recorded as “Not Active”.

For the compound `CCS(=O)(=O)c1ccc(OC)c(Nc2cn(-c3cccc(-c4ccccn4)c3)nn2)c1`, the IC50 in test [2] (read-out: IC50) was 42 µM.

On to `CCS(=O)(=O)c1ccc(OC)c(Nc2cn(-c3ccc(O)c(-c4ccccn4)c3)nn2)c1`, for which the IC50 was determined as 13.8 µM in test [1], 6.96 µM in test [2] (read-out: IC50) and 17.7 µM in test [3] (setting [4]).

`CCS(=O)(=O)c1ccc(OC)c(Nc2cn(-c3ccc(O)c(-c4cc[nH]c4)c3)nn2)c1`: the half-inhibitory concentration (IC50) in test [1] was 11.9 µM; in test [2] (read-out: IC50), 40.1 µM; in test [3] (setting [4]) it was 18.6 µM.

Take `CCS(=O)(=O)c1ccc(OC)c(Nc2cn(-c3cccc(-c4cccnc4)c3)nn2)c1`: the IC50 is 11.8 µM in test [1], more than 100 µM in test [2] (read-out: IC50) and 12.8 µM in test [3] (setting [4]).
